Only some compounds are listed: those with a hit (about 2.5% of all), similar ones and a draw of the others.
MC4R antag cAMP = MC4R antagonists of cAMP signaling, primary screen, cell-based, TR-FRET, antagonist arm of biased-ligand search. 360,000 tested, 0.48% active. Melanocortin receptor 4 (Homo sapiens), P32245. MC4R-expressing cells, MTII-stimulated cAMP, LANCE TR-FRET. inhibition, % at 6.5 µM;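 active = inhibition above its plate's cutoff, the mean of tested wells on that plate plus 3 SD, cut at about 29% in these data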
Target sequence (P32245 whole entry, looked up): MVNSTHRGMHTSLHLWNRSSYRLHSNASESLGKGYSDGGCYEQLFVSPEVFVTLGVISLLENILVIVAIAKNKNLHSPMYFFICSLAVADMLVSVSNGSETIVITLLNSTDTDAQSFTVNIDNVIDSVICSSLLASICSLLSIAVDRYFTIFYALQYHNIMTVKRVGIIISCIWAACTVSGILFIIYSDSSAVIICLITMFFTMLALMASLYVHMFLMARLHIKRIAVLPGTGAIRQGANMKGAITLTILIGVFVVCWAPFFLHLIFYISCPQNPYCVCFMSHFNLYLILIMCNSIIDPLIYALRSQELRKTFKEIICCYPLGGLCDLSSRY
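Material: U2OS-MC4R stable cell line | Reagent: Melanotan II challenge after compound preincubation | Doses: One concentration, 6.5 µM nominal | Incubation: 30-min compound preincubation, 1-h Melanotan II challenge, 1-h detection, room temperature | Signal: TR-FRET cAMP assay | Replicates: One well per compound, no replicates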
TbMetRS inhib = T. brucei MetRS inhibitors, primary screen, biochemical, luminescence; purified T. brucei MetRS, ATP depletion, Kinase-Glo luminescence; methionyl-tRNA synthetase (Trypanosoma brucei brucei); AID 624268, 2012; inhibition, % at 11.9 µM; 360,000 tested, 0.4% active;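 active = inhibition above a per-plate cutoff of the control wells' mean inhibition plus 3 SD, cut at about 5.5% in these data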
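Measured by: Kinase-Glo luciferase luminescence reporting remaining unconsumed ATP. Material: purified T. brucei MetRS enzyme. Doses: 11.9 µM compound single dose, 0.9% DMSO. Medium: HEPES buffer containing pyrophosphatase, BSA, spermine, DTT. Times: 15 min preincubation, 2 h reaction, all 25 °C. Reagent: methionine, ATP and bulk E. coli tRNA.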
A1 inh = caspase 3/7 activation in MEF A1-2A-BIM cells, primary screen, A1 inhibitor project, cell-based, luminescence, HTS. Caspase-Glo 3/7 luminescence, 3 h; percent of clofoctol response, vehicle zero. caspase activation, % (test concentration not listed). 330,000 tested, 0.066% active;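 active = over half of replicate activation scores above 10%, or exactly half above 10 with the replicate mean above 10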
NALP3 yeast inh = NALP3 inflammasome inhibitors in reconstituted yeast, primary screen, luminescence, uHTS. Yeast reconstituted NLRP3/ASC/caspase-1, beta-gal luminescence, 24 h. inhibition, % at 10 µM. 330,000 tested, 0.39% active. AID 2825, 2010;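 active = inhibition of 50% or more; inactive = inhibition below 50%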
NALP1 yeast inh = NALP1 inflammasome inhibitors in reconstituted yeast, colorimetric, S. cerevisiae, triplicate retest; S. cerevisiae NALP1/ASC/caspase-1 growth, X-gal OD620, 72 h; inhibition, % at 10 µM; 280,000 tested, 0.61% active; in the data active = inhibition mostly above about 24%, no sharp cut-off; inactive = mostly below about 32%
MC4R barr agon = MC4R agonists recruiting beta-arrestin, primary screen, cell-based, luminescence, agonist arm of biased-ligand search | Melanocortin receptor 4 (Homo sapiens), P32245 | U2OS MC4R beta-arrestin complementation; percent of melanotan II response, DMSO zero | activation, % at 8.9 µM | 360,000 tested, 0.98% active | AID 540308, 2011;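 active = activation above a per-plate cutoff, the mean activation of sample wells on that plate plus 3 SD, cut at about 8% in these data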
A number is an active result; – = inactive; · = no result shown.

SMILES	MC4R antag cAMP	TbMetRS inhib	A1 inh	NALP3 yeast inh	NALP1 yeast inh	MC4R barr agon
O=C(Oc1ccc(-c2cnc3ccccc3n2)cc1)c1cc([N+](=O)[O-])ccc1Cl	29.3	–	–	–	–	–
CCCCC[C@H](C)N1C[C@H](COCc2ccccc2)Oc2cc(N3CCC[C@H]3COC)ccc2S1(=O)=O	·	–	·	·	·	·
CO/N=C(\c1nonc1N)N1CCN(c2ccc([N+](=O)[O-])cc2Cl)CC1	–	7.0	–	–	–	–
COc1cc(NC(=O)COc2c(C)cc(C)cc2[N+](=O)[O-])c(OC)cc1Cl	–	–	–	–	–	8.4
COC(=O)c1sc2ncccc2c1OCc1ccc(Cl)cc1	–	–	–	–	–	8.8
O=C(Nc1cccc(S(=O)(=O)N2CCCCCC2)c1)c1ccc(Cl)nc1	–	–	–	–	·	–
CC(C)Cn1c(O)c(/C=C2\C=NN=C2c2ccccc2)sc1=S	–	–	17.5	–	–	–
N/C(Cc1ccc([N+](=O)[O-])cc1)=N\OC(=O)c1ccccc1Br	–	–	–	–	68	–
O=C(CSc1nnc(-c2ccc(Br)cc2)o1)Nc1cccc(C(=O)O)c1	–	–	–	–	–	–
O=C(C1=C(O)C(=O)N(CCc2ccccc2)C1c1ccncc1)c1cc2ccccc2o1 (centres undefined)	–	–	–	–	–	–
O=C(Oc1cccc2cccnc12)c1ccc(N2C(=O)C3C4CCC(C4)C3C2=O)cc1 (centres undefined)	–	–	–	–	59	–
Cc1ccc2nc(N(CCCN(C)C)C(=O)CS(=O)(=O)c3ccccc3)sc2c1	–	–	–	–	·	–
Cc1cc(C)nc(SCC(=O)Nc2ncc(Cc3cccc(Cl)c3Cl)s2)n1	–	–	–	–	–	8.8
O=C(Nc1ccc(Cl)cc1Cl)c1cccc(N2C(=O)C=CC2=O)c1	57.2	–	13.9	–	·	–
COc1ccc(C2CC(c3cccs3)=NN2C(=O)CCl)cc1OC (centres undefined)	–	–	–	–	–	–
Nn1nnc2ccccc21	–	–	–	–	–	–
O=C(Nc1cccnc1)c1cc(-c2ccc(Br)cc2)on1	–	–	–	–	–	–
COc1ccc(CN2C(=O)C(CC(=O)NC3CC3)CC(C(=O)N3CCOCC3)=C2C)cc1 (centres undefined)	·	–	·	·	·	·
O=C1ON=C(c2ccccc2)/C1=C/c1ccc(-c2ccccc2[N+](=O)[O-])o1	31.7	–	–	·	–	–
COC(=O)c1cc(OC)c(OC)cc1N	–	–	–	–	–	–
COc1cc(NC(=O)CN2CCC(Cc3ccccc3)CC2)c(C)cc1[N+](=O)[O-]	–	–	–	–	–	9.5
COc1ccc(S(N)(=O)=O)cc1C(=O)OCCCC(=O)c1ccccc1	–	–	–	–	·	–
O=c1cc(CSc2ccc(Cl)cc2)nc(-c2ccccc2)[nH]1	–	–	–	–	–	–
C[C@@H]1CN([C@H](C)CO)C(=O)c2cc(Br)cnc2O[C@H]1CN(C)C(=O)Nc1ccccc1F	–	–	·	·	·	–
O=C(c1ccc(Cl)cc1)c1cnc(Nc2ccccc2Cl)s1	–	–	–	–	–	9.9
COc1cccc(CN2CC(C(=O)N3CCOCC3)CCC2=O)c1 (centres undefined)	–	–	–	–	–	–

High-throughput results (PubChem)
